The text below walks through data of article PMC10825549 (JID Innovations, 2023).

The structures appear in SMILES notation. pIC50: −log10 of the molar value.

One data set concerns the target Jak1 (Homo sapiens, UniProt P23458). The data set can be described thus: Inhibition of catalytic domain activity, Jak1. The data set is classed as biochemical. In outline: (§1)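 Z′-LYTE biochemical kinase assay run by the vendor per manufacturer's protocol. Each kinase plate carried 0%/100% phosphorylation and 0%/100% inhibition controls. Development-reaction and compound-fluorescence interference controls at each compound concentration. n = 1 per kinase.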

Another data set concerns the target Jak2 (Homo sapiens, UniProt O60674). The data set can be described thus: Inhibition of catalytic domain activity, Jak2. The data set is classed as biochemical. The essentials: as §1
Data set [1] is described as follows: Metabolic stability in liver microsomes. The data set is classed as in vitro ADME. The note with it: rat. In outline:
(§2)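 Test compound from 1 mM DMSO solution preincubated 5 min with dog, human, monkey, rat or minipig liver microsomes. NADPH (10 mM) then added. Reactions stopped at 0, 5, 15 and 30 min with 0.05% formic acid in acetonitrile containing loperamide internal standard. Supernatants analysed by LC-MS/MS; n = 1 per microsome species.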

Data set [2] is described as follows: Metabolic stability in liver microsomes. The data set is classed as in vitro ADME. To be noted: minipig. The essentials: as §2
For orientation: Liver microsomes are a subcellular fraction often used to study metabolism.

Jak1, sequence (P23458 875-1153 limits assumed): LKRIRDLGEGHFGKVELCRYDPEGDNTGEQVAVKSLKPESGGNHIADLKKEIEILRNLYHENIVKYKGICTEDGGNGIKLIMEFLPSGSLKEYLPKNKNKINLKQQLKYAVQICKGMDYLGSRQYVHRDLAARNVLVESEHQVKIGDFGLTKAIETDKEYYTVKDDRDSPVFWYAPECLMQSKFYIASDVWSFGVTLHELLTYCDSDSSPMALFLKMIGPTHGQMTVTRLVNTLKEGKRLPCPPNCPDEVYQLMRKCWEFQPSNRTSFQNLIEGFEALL
Jak2, sequence (O60674 849-1124 limits assumed): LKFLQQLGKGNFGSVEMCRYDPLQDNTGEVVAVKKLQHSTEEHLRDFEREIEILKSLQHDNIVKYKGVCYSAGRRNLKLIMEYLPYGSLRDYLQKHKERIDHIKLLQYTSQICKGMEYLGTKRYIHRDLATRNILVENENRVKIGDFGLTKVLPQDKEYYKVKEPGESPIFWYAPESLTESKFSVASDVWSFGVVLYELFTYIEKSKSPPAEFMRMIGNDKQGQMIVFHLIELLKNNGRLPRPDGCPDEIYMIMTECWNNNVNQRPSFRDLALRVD

As a reminder, the pIC50 is the negative decadic logarithm of the IC50, by convention in mol/L. One may read the CLint scaled as the rate of metabolic loss divided by the concentration. Read a low CLint scaled as slow turnover. As usually defined, the microsomal CLint is a measure of how fast metabolising enzymes remove a compound, apart from limits set by blood flow. For orientation: half-life means the time in which the quantity being followed falls by half. Low readings indicate fast loss, high ones slow loss. As for `CCOC(=O)c1cnc2[nH]ccc2c1N[C@@H]1CCCN(C(=O)CC#N)C1` [ATI-1777, ethyl (R)-4-((1-(2-cyanoacetyl)piperidin-3-yl)amino)-1H-pyrrolo[2,3-b]pyridine-5-carboxylate], the pIC50 was 8.82 at Jak1 and 8.15 against Jak2. The “Fold Selectivity” value on Jak1 (Jak1 reference line of Table 2) is recorded as 1 fold. Moreover, the CLint scaled in data set [1] was found to be 370 mL/min/kg; in data set [2], 365 mL/min/kg. In addition, the microsomal CLint in data set [1] came out at 52 µL/min/mg; in data set [2], 295 µL/min/mg. The half-life was 6.7 min in data set [1] (T1/2, Study 1, n = 1); 27 min in data set [1] (T1/2, Study 2, n = 1); 2.85 min in data set [2] (T1/2, Study 1, n = 1); 5 min in data set [2] (T1/2, Study 2, n = 1).
